ChEMBL document CHEMBL1145462, “In vivo pharmacodynamic activity of the glycopeptide dalbavancin” (Antimicrob Agents Chemother, 2007)
Converted amounts (≈) assume the structure as drawn.

Key:
[1] = Cmax in bacterial pathogen-infected neutropenic Swiss ICR mouse thigh infection model at 40 mg/kg, ip; assay type: ADME, organism-based; set-up: dose 40 mg/kg, route intraperitoneal; details: in vivo
Procedure, shortened: (§1)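 Thigh-infected neutropenic mice received single intraperitoneal doses (2.5, 5, 10, 20, 40, 80 mg/kg; 0.2 ml/dose). Blood was drawn by retroorbital aspiration from groups of three mice at 0.5, 1, 2, 4, 6, 24, 48, 72 and 96 h. Plasma levels were measured by microbiologic assay with Bacillus subtilis (detection limit 0.10 mg/liter). Noncompartmental analysis was used: half-life by linear least-squares regression, AUC by trapezoidal rule.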

Staphylococcus aureus [2] = experiment: AUC/MBC ratio of Staphylococcus aureus Smith infected neutropenic mouse thigh infection model at 50.7 mg/kg, ip administered every 24 hrs by 1-log killing experiment; assay type: functional; details: route intraperitoneal
Streptococcus pneumoniae [3] = experiment: Antibacterial activity against Streptococcus pneumoniae 1199 by microdilution method; assay type: functional
Procedure, shortened: (§2)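 MIC and MBC were determined by CLSI broth microdilution, in duplicate on at least two occasions. Staphylococci were grown in Mueller-Hinton broth and agar; pneumococci were plated on sheep blood agar.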

Staphylococcus aureus [4] = experiment: Antibacterial activity against Staphylococcus aureus ATCC 25923 by microdilution method; assay type: functional; procedure, shortened: as §2
Staphylococcus aureus [5] = experiment: AUC/MIC ratio of methicillin-resistant Staphylococcus aureus infected neutropenic mouse thigh infection model at 53.5 mg/kg, ip administered every 24 hrs by 2-log killing experiment; assay type: functional; details: route intraperitoneal
Staphylococcus aureus [6] = experiment: AUC/MBC ratio of Staphylococcus aureus 31005 infected neutropenic mouse thigh infection model at 67.7 mg/kg, ip administered every 72 hrs by static effect experiment; assay type: functional; details: route intraperitoneal
Staphylococcus aureus [7] = experiment: AUC/MBC ratio of Staphylococcus aureus ATCC 25923 infected neutropenic mouse thigh infection model at 160 mg/kg, ip administered every 72 hrs by static effect experiment; assay type: functional; details: route intraperitoneal
Serum = experiment: Protein binding in Staphylococcus aureus infected neutropenic mouse serum; assay type: ADME, organism-based; details: in vivo
Procedure, shortened: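 MICs for S. aureus ATCC 25923 and an MRSA strain were compared in broth, heat-treated (100°C, 30 min) 95% mouse serum and 95% serum ultrafiltrate, using arithmetic dilutions of 0.02 mg/liter per tube. Bound fraction = (MIC in serum − MIC in ultrafiltrate)/MIC in serum.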

Staphylococcus aureus [8] = experiment: AUC/MIC ratio of Staphylococcus aureus ATCC 25923 infected neutropenic mouse thigh infection model at 160 mg/kg, ip administered every 72 hrs by static effect experiment; assay type: functional; details: route intraperitoneal
Staphylococcus aureus [9] = experiment: AUC/MBC ratio of methicillin-resistant Staphylococcus aureus infected neutropenic mouse thigh infection model at 53.5 mg/kg, ip administered every 24 hrs by 2-log killing experiment; assay type: functional; details: route intraperitoneal
Streptococcus pneumoniae [10] = experiment: AUC/MIC ratio of Streptococcus pneumoniae 1396 infected neutropenic mouse thigh infection model at 0.52 mg/kg, ip administered every 72 hrs by static effect experiment; assay type: functional; details: route intraperitoneal
[11] = Half life in bacterial pathogen-infected neutropenic Swiss ICR mouse thigh infection model at 20 mg/kg, ip; assay type: ADME, organism-based; set-up: dose 20 mg/kg, route intraperitoneal; details: in vivo; procedure, shortened: as §1
Staphylococcus aureus [12] = experiment: AUC/MBC ratio of Staphylococcus aureus 31005 infected neutropenic mouse thigh infection model at 49.3 mg/kg, ip administered every 24 hrs by static effect experiment; assay type: functional; details: route intraperitoneal
Staphylococcus aureus [13] = experiment: AUC/MIC ratio of Staphylococcus aureus 33591 infected neutropenic mouse thigh infection model at 22.3 mg/kg, ip administered every 24 hrs by static effect experiment; assay type: functional; details: route intraperitoneal
Staphylococcus aureus [14] = experiment: AUC/MIC ratio of methicillin-resistant Staphylococcus aureus infected neutropenic mouse thigh infection model at 62 mg/kg, ip administered every 72 hrs by 1-log killing experiment; assay type: functional; details: route intraperitoneal
Staphylococcus aureus [15] = experiment: AUC/MIC ratio of Staphylococcus aureus 33591 infected neutropenic mouse thigh infection model at 74 mg/kg, ip administered every 72 hrs by static effect experiment; assay type: functional; details: route intraperitoneal
Staphylococcus aureus [16] = experiment: AUC/MBC ratio of Staphylococcus aureus 33591 infected neutropenic mouse thigh infection model at 93 mg/kg, ip administered every 72 hrs by 1-log killing experiment; assay type: functional; details: route intraperitoneal
Streptococcus pneumoniae [17] = experiment: AUC/MIC ratio of Streptococcus pneumoniae 1199 infected neutropenic mouse thigh infection model at 0.99 mg/kg, ip administered every 72 hrs by 2-log killing experiment; assay type: functional; details: route intraperitoneal
Staphylococcus aureus [18] = experiment: AUC/MIC ratio of Staphylococcus aureus ATCC 25923 infected neutropenic mouse thigh infection model at 51.2 mg/kg, ip administered every 24 hrs by 1-log killing experiment; assay type: functional; details: route intraperitoneal
Streptococcus pneumoniae [19] = experiment: Bactericidal activity in Streptococcus pneumoniae ATCC 10813 infected non-neutropenic mouse thigh infection model assessed as drug level causing 2-log reduction of bacterial count at 2.03 mg/kg/6days; assay type: functional
[20] = Half life in bacterial pathogen-infected neutropenic Swiss ICR mouse thigh infection model at 5 mg/kg, ip; assay type: ADME, organism-based; set-up: dose 5 mg/kg, route intraperitoneal; details: in vivo; procedure, shortened: as §1
[21] = AUC in bacterial pathogen-infected neutropenic Swiss ICR mouse thigh infection model at 40 mg/kg, ip; assay type: ADME, organism-based; set-up: dose 40 mg/kg, route intraperitoneal; details: in vivo; procedure, shortened: as §1
Streptococcus pneumoniae [22] = experiment: Bactericidal activity in Streptococcus pneumoniae ATCC 10813 infected neutropenic mouse thigh infection model assessed as drug level causing 1-log reduction of bacterial count at 4.13 mg/kg/6days; assay type: functional
Staphylococcus aureus [23] = experiment: AUC/MBC ratio of Staphylococcus aureus 33591 infected neutropenic mouse thigh infection model at 27.7 mg/kg, ip administered every 24 hrs by 1-log killing experiment; assay type: functional; details: route intraperitoneal
[24] = AUC in bacterial pathogen-infected neutropenic Swiss ICR mouse thigh infection model at 2.5 mg/kg, ip; assay type: ADME, organism-based; set-up: dose 2.5 mg/kg, route intraperitoneal; details: in vivo
Procedure, shortened: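 Single-dose serum PK in thigh-infected neutropenic mice; intraperitoneal dalbavancin (0.2 ml/dose) at 2.5–80 mg/kg. Blood from groups of three mice at 0.5–96 h by retroorbital aspiration; plasma level by Bacillus subtilis microbiologic assay (detection limit 0.10 mg/liter). Noncompartmental analysis; AUC by trapezoidal rule from mean concentrations, extrapolated to infinity.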

Staphylococcus aureus [25] = experiment: AUC/MIC ratio of Staphylococcus aureus Smith infected neutropenic mouse thigh infection model at 50.7 mg/kg, ip administered every 24 hrs by 1-log killing experiment; assay type: functional; details: route intraperitoneal
[26] = Half life in bacterial pathogen-infected neutropenic Swiss ICR mouse thigh infection model at 2.5 mg/kg, ip; assay type: ADME, organism-based; set-up: dose 2.5 mg/kg, route intraperitoneal; details: in vivo
Procedure, shortened: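 Single ip dose (0.2 ml) given to thigh-infected neutropenic ICR Swiss mice. Retro-orbital blood taken from groups of three at 0.5–96 h; plasma assayed microbiologically with Bacillus subtilis (detection limit 0.10 mg/liter). Half-life derived by linear least-squares regression within a noncompartmental analysis.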

Staphylococcus aureus [27] = experiment: AUC/MIC ratio of Staphylococcus aureus 33591 infected neutropenic mouse thigh infection model at 27.7 mg/kg, ip administered every 24 hrs by 1-log killing experiment; assay type: functional; details: route intraperitoneal
Streptococcus pneumoniae [28] = experiment: AUC/MIC ratio of Streptococcus pneumoniae 1199 infected neutropenic mouse thigh infection model at 0.49 mg/kg, ip administered every 24 hrs by 1-log killing experiment; assay type: functional; details: route intraperitoneal
Streptococcus pneumoniae [29] = experiment: AUC/MIC ratio of Streptococcus pneumoniae 1293 infected neutropenic mouse thigh infection model at 0.55 mg/kg, ip administered every 24 hrs by 1-log killing experiment; assay type: functional; details: route intraperitoneal
Staphylococcus aureus [30] = experiment: AUC/MBC ratio of Staphylococcus aureus Smith infected neutropenic mouse thigh infection model at 59 mg/kg, ip administered every 72 hrs by static effect experiment; assay type: functional; details: route intraperitoneal
Streptococcus pneumoniae [31] = experiment: AUC/MIC ratio of Streptococcus pneumoniae 1293 infected neutropenic mouse thigh infection model at 1.01 mg/kg, ip administered every 72 hrs by static effect experiment; assay type: functional; details: route intraperitoneal

Compound `CN[C@H]1C(=O)N[C@@H]2Cc3ccc(cc3)Oc3cc4cc(c3O[C@@H]3O[C@H](C(=O)O)[C@@H](O)[C@H](O)[C@H]3NC(=O)CCCCCCCCC(C)C)Oc3ccc(cc3Cl)[C@@H](O)[C@@H]3NC(=O)[C@H](NC(=O)[C@@H]4NC(=O)[C@@H](NC2=O)c2cc(cc(O)c2Cl)Oc2cc1ccc2O)c1ccc(O)c(c1)-c1c(O[C@H]2O[C@H](CO)[C@@H](O)[C@H](O)[C@@H]2O)cc(O)cc1[C@@H](C(=O)NCCCN(C)C)NC3=O` [DALBAVANCIN] has a Cmax [1] of 663 µg/mL, a Ratio (Staphylococcus aureus [2]) of 119 and an MBC (Streptococcus pneumoniae [3]) of 0.004 µg/mL (≈ 0.0022 µM). For the same compound, the MIC (Streptococcus pneumoniae [3]) was 0.004 µg/mL (≈ 0.0022 µM), the MBC (Staphylococcus aureus [4]) was 0.5 µg/mL (≈ 0.275 µM) and the MIC (Staphylococcus aureus [4]) was 0.12 µg/mL (≈ 0.0661 µM). It also gave a RatioAUC/MIC (Staphylococcus aureus [5]) of 519, a Ratio (Staphylococcus aureus [6]) of 112 and a Ratio (Staphylococcus aureus [7]) of 66. For the same compound, the Activity (Serum) was 98.4%, the RatioAUC/MIC (Staphylococcus aureus [8]) was 274 and the Ratio (Staphylococcus aureus [9]) was 125. It also gave a RatioAUC/MIC (Streptococcus pneumoniae [10]) of 4, a half-life [11] of 7.6 h and a Ratio (Staphylococcus aureus [12]) of 242. For the same compound, the RatioAUC/MIC (Staphylococcus aureus [13]) was 96.2, the RatioAUC/MIC (Staphylococcus aureus [14]) was 202 and the RatioAUC/MIC (Staphylococcus aureus [15]) was 123. The Ratio (Staphylococcus aureus [16]) was 76.6, the RatioAUC/MIC (Streptococcus pneumoniae [17]) was 35.3 and the RatioAUC/MIC (Staphylococcus aureus [18]) was 250. It also gave an Activity (Streptococcus pneumoniae [19]) of 2.66, a half-life [20] of 9.6 h and an AUC [21] of 10600 µg·h/mL. It also gave an Activity (Streptococcus pneumoniae [22]) of 4.38, a Ratio (Staphylococcus aureus [23]) of 58.3 and an AUC [24] of 98 µg·h/mL. The RatioAUC/MIC (Staphylococcus aureus [25]) was 248, the half-life [26] was 13.1 h and the RatioAUC/MIC (Staphylococcus aureus [27]) was 121. For the same compound, the RatioAUC/MIC (Streptococcus pneumoniae [28]) was 19.4, the RatioAUC/MIC (Streptococcus pneumoniae [29]) was 21.7 and the Ratio (Staphylococcus aureus [30]) was 46.1. For the same compound, the RatioAUC/MIC (Streptococcus pneumoniae [31]) was 14.1.
